Rows were chosen to be rich in hits. Some 1.2% of all compounds tested hit in one or more screens of this group.
FN deposition inh = inhibitors of fibronectin matrix deposition, primary screen, AH1F cells, Alexa488-fibronectin fluorescence, plate reader | AH1F fibroblasts, overnight | inhibition, % at 12.6 µM | hit rate 0.086% among 350,000;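 active means mean inhibition across replicates of 30% or more, regardless of how many single replicates reach that level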
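Schedule: 1 h cell adhesion before compound, then overnight fibronectin incubation; test system: AH1F fibroblast monolayer depositing Alexa488-labelled fibronectin into matrix; quantity: 10000 AH1F cells per well; probe or stimulus: fluorescent fibronectin at 24 nM final; signal: fluorescence, ex 485 nm, em 525 nm; evaluation: percent inhibition as loss of matrix-bound fibronectin fluorescence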
SR-BI uptake up = activators of SR-BI mediated DiI-HDL uptake, primary screen, ldlA[mSR-BI] CHO cells, DiI fluorescence; 3 h; 100 = double the neutral-control signal; activation, % at 12.5 µM; hit rate 0.096% among 320,000; AID 504775, 2011;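 active means mean replicate activation of at least 60% and every replicate at or above 60%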
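Test system: SR-BI-overexpressing, LDLR-lacking CHO cells. Measured by: DiI fluorescence, bottom read. Medium: Ham's F12 with 0.5% BSA, HEPES 25 mM, pH 7.4. Timing: 3 h uptake period with compound, 37 °C.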
SR-BI DiI inh = inhibitors of SR-BI mediated HDL lipid uptake, primary screen, ldlA[mSR-BI] cells, fluorescence, single point | AID 488896, 2010 | Scavenger receptor class B member 1 (Mus musculus), Q61009 | hit rate 0.96% among 320,000 | inhibition, % at 12.5 µM | ldlA[mSR-BI] CHO cells, DiI-HDL uptake fluorescence, 3 h;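 active means mean replicate inhibition of at least 70% and a set share of replicates each scoring 70 or more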
Target sequence (Q61009 whole entry, looked up): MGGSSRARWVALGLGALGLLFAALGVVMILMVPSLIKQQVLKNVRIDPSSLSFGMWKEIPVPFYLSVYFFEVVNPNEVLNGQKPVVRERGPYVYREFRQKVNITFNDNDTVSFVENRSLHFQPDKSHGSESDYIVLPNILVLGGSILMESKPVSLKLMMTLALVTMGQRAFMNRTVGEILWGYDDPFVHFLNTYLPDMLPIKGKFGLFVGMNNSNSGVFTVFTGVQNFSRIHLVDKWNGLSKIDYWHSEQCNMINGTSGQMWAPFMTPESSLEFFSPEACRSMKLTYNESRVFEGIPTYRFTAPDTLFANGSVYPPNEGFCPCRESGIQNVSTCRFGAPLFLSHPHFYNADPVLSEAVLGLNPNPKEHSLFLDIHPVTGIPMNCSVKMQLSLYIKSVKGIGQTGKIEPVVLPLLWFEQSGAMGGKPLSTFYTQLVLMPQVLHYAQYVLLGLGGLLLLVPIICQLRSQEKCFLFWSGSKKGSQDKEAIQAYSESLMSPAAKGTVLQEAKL
Efflux pump mplx = inhibitors of Candida efflux pumps in yeast, primary screen, S. cerevisiae, Nile Red, multiplex; inhibition, % at 10 µM; S. cerevisiae Candida pump triplex; hit rate 0.44% among 330,000; AID 485275, 2010;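 active means plate passing quality check with inhibition over a set limit, or well fluorescence over plate mean plus 4 SD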;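 further: Nile Red retained in pooled yeast measured as flow cytometry median fluorescence; higher means more Nile Red kept so more efflux inhibition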
CaV13 ICDI inh = Disruptors of the CACNA1D IQ motif to Ca2+-dependent inactivation inhibitor domain association, primary screening, Förster resonance energy transfer in intact living …; inhibition, % at 12.3 µM; HEK cells, CFP/YFP FRET ICDI-IQ, plate reader, 10 min; percent FRET-ratio fall versus neutral wells; hit rate 0.098% among 340,000;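 active means mean replicate inhibition of at least 30% and at least 1% of replicates passing that level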
Cmpd fluor yeast = compound fluorescence in yeast efflux pump counter-screen; S. cerevisiae AD/pABC3, flow cytometry; shares compounds with Efflux pump mplx; fluorescence ratio to DMSO, % at 10 µM; hit rate 4% among 1,700; AID 588517;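 active means fluorescence ratio to DMSO above its plate's cutoff, the plate mean ratio plus 5 SD, cut at about 210% in these data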;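 further: unstained yeast with no Nile Red so the signal is compound autofluorescence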
CaMdr1 efflux inh = inhibitors of Candida albicans Mdr1 efflux, confirmation, flow cytometry, singleplex, Cherry Pick1 set | shares compounds with Efflux pump mplx | S. cerevisiae AD/CaMDR1, Nile Red efflux | inhibition, % at 10 µM | hit rate 1% among 1,700; in the data active means inhibition above about 26%;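 further: higher means more Nile Red retained so more efflux inhibition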
CaCdr2 efflux inh = inhibitors of Candida albicans Cdr2 efflux pump, confirmation, S. cerevisiae AD/CaCDR2, flow cytometry, cherry pick 1, singleplex. Nile Red retention. Nile Red retention ratio vs DMSO, % at 10 µM. shares compounds with Efflux pump mplx. AID 588520, 2011. hit rate 4% among 1,700; in the data active means Nile Red retention ratio vs DMSO above about 190%;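 further: higher ratio means more blocking of Cdr2 efflux of the dye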
Cdr1 pump inh = inhibitors of Candida albicans Cdr1 efflux pump, confirmation, S. cerevisiae AD/CaCDR1, flow cytometry, cherry pick 1, singleplex | AID 588522, 2011 | Nile Red efflux | hit rate 1% among 1,700 | inhibition, % at 10 µM | shares compounds with Efflux pump mplx;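 active means inhibition above the screen-wide mean plus twice its standard deviation, cut at about 32% in these data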
Numbers stand for hits.

CC(C)CCNC(=O)CCSCCC(=O)NCCC(C)C was read as FN deposition inh inactive, SR-BI uptake up inactive, SR-BI DiI inh inactive, Efflux pump mplx 8.9, CaV13 ICDI inh inactive, Cmpd fluor yeast inactive, CaMdr1 efflux inh inactive, CaCdr2 efflux inh inactive and Cdr1 pump inh inactive.
CCN1/C(=C/C=C/C=C/C=C/c2sc3ccccc3[n+]2CC)Sc2ccccc21 was read as FN deposition inh inactive, SR-BI uptake up inactive, SR-BI DiI inh inactive, Efflux pump mplx inactive and CaV13 ICDI inh inactive.
Cc1ccc(C(=O)Nc2ncc3c(n2)CC(c2ccco2)CC3=O)cc1 (configuration not stated) was read as FN deposition inh inactive, SR-BI uptake up inactive, SR-BI DiI inh inactive, Efflux pump mplx 9.0, CaV13 ICDI inh inactive, Cmpd fluor yeast inactive, CaMdr1 efflux inh inactive, CaCdr2 efflux inh inactive and Cdr1 pump inh inactive.
Screening Cc1nc2sc3c(c2c2nnc(SCC(=O)NCc4ccco4)n12)CCCC3 returned SR-BI uptake up inactive, SR-BI DiI inh inactive, Efflux pump mplx 0.8, CaV13 ICDI inh inactive, Cmpd fluor yeast inactive, CaMdr1 efflux inh inactive, CaCdr2 efflux inh inactive and Cdr1 pump inh inactive.
Screening CCC(=O)N1CC[C@@H]2[C@H]1c1cc(-c3ccccc3F)ccc1N(C)[C@@H]2CO returned FN deposition inh inactive.
N#CCCN1CCN(C(=S)c2ccc(-c3ccc(Cl)c(Cl)c3)o2)CC1 was read as SR-BI uptake up inactive, SR-BI DiI inh inactive, Efflux pump mplx 1.0, Cmpd fluor yeast inactive, CaMdr1 efflux inh inactive, CaCdr2 efflux inh inactive and Cdr1 pump inh inactive.
O=C(Nc1ccccc1N1CCOCC1)c1cc2ccccc2o1 was read as FN deposition inh inactive, Efflux pump mplx inactive and CaV13 ICDI inh inactive.
`O=C1c2ccccc2C(=O)N1CN(C(=O)COc1ccccc1)c1ccc(F)cc1` gave FN deposition inh inactive, SR-BI uptake up inactive, SR-BI DiI inh inactive, Efflux pump mplx 8.0, CaV13 ICDI inh inactive, Cmpd fluor yeast inactive, CaMdr1 efflux inh inactive, CaCdr2 efflux inh inactive and Cdr1 pump inh inactive.
`COc1ccccc1Nc1nc(-c2sc(NC(=O)CC(C)C)nc2C)cs1` gave FN deposition inh inactive, SR-BI uptake up inactive, SR-BI DiI inh inactive, Efflux pump mplx inactive and CaV13 ICDI inh inactive.
For CCOC(=O)Cc1cc(-c2ccc(OC)cc2)nc2ccc3ccccc3c12 the results were FN deposition inh inactive, SR-BI uptake up inactive, SR-BI DiI inh inactive, Efflux pump mplx 10, CaV13 ICDI inh inactive, Cmpd fluor yeast inactive, CaMdr1 efflux inh inactive, CaCdr2 efflux inh inactive and Cdr1 pump inh inactive.
Cc1cnc(C(=O)N2CCCC(N3CCN(c4ccccc4C)CC3)C2)cn1 (configuration not stated) was read as FN deposition inh inactive, SR-BI uptake up inactive, SR-BI DiI inh inactive, Efflux pump mplx inactive and CaV13 ICDI inh inactive.
`COc1cccc(/C=C/C(=O)N2CC(C)OC(C)C2)c1OC` (configuration not stated) gave FN deposition inh inactive, Efflux pump mplx 1.7, CaV13 ICDI inh inactive, Cmpd fluor yeast inactive, CaMdr1 efflux inh inactive, CaCdr2 efflux inh inactive and Cdr1 pump inh inactive.
For C[C@H]1CN([C@@H](C)CO)C(=O)c2ccccc2-c2ccccc2CO[C@@H]1CN(C)S(=O)(=O)c1cccc(F)c1 the results were FN deposition inh inactive.
For COc1ccc(-c2cnc(SCC(=O)Nc3nc(C(C)(C)C)cs3)n2Cc2ccco2)cc1 the results were SR-BI uptake up inactive, SR-BI DiI inh inactive, Efflux pump mplx 0.4, CaV13 ICDI inh inactive, Cmpd fluor yeast inactive, CaMdr1 efflux inh inactive, CaCdr2 efflux inh inactive and Cdr1 pump inh inactive.
Screening COC(=O)c1ccccc1NC(=S)N(Cc1ccc2c(c1)OCO2)Cc1cc2ccc(OC)cc2[nH]c1=O returned SR-BI uptake up inactive, SR-BI DiI inh inactive, Efflux pump mplx 6.4, Cmpd fluor yeast inactive, CaMdr1 efflux inh inactive, CaCdr2 efflux inh inactive and Cdr1 pump inh inactive.
COc1ccccc1CCC(=O)Nc1ccc2c(c1)CN(CCCn1cccn1)CC2 was read as FN deposition inh inactive, SR-BI uptake up inactive, SR-BI DiI inh inactive, Efflux pump mplx inactive and CaV13 ICDI inh inactive.
C[C@@H]1CN([C@H](C)CO)C(=O)c2cc(-c3ccc(F)cc3)cnc2O[C@H]1CN(C)CC1CCCCC1 was read as FN deposition inh inactive.
For OC(COCC1COc2ccccc2O1)CN1CCN(c2ccccc2)CC1 (configuration not stated) the results were SR-BI uptake up inactive, SR-BI DiI inh inactive, Efflux pump mplx 1.0, CaV13 ICDI inh inactive, Cmpd fluor yeast inactive, CaMdr1 efflux inh inactive, CaCdr2 efflux inh inactive and Cdr1 pump inh inactive.
Cc1noc(C)c1NC(=O)Nc1ccc2c(c1)CC(=O)N([C@H](C)CO)C[C@H](C)[C@@H](CN(C)S(=O)(=O)c1c(C)noc1C)O2 was read as FN deposition inh inactive.
Screening COc1ccccc1NC(=O)CNc1ccc(F)c(Cl)c1 returned FN deposition inh inactive, SR-BI uptake up inactive, SR-BI DiI inh inactive, Efflux pump mplx 13.9, CaV13 ICDI inh inactive, Cmpd fluor yeast inactive, CaMdr1 efflux inh inactive, CaCdr2 efflux inh inactive and Cdr1 pump inh inactive.
Screening CC(C)NC(=O)N(C)C[C@@H]1Oc2ncc(-c3cccc(C#N)c3)cc2C(=O)N([C@@H](C)CO)C[C@@H]1C returned FN deposition inh inactive.
For Cc1cccc(C)c1-n1c(SCC(=O)N2CC(=O)Nc3ccccc32)nc2ccccc2c1=O the results were FN deposition inh inactive, SR-BI uptake up inactive, SR-BI DiI inh inactive, Efflux pump mplx 8.2, CaV13 ICDI inh inactive, Cmpd fluor yeast inactive, CaMdr1 efflux inh inactive, CaCdr2 efflux inh inactive and Cdr1 pump inh 95.
O=C(CSc1nnc(-c2ccncc2)n1CC1CCCO1)Nc1ccccc1Cl (configuration not stated) was read as FN deposition inh inactive, SR-BI uptake up inactive, SR-BI DiI inh inactive, Efflux pump mplx 0.5, CaV13 ICDI inh inactive, Cmpd fluor yeast inactive, CaMdr1 efflux inh inactive, CaCdr2 efflux inh inactive and Cdr1 pump inh inactive.
